Values after ≈ are worked out from the molar mass of the structure shown.
Experiments:
[1] = target: T1, Tyrosine-protein kinase JAK3 (Homo sapiens, UniProt P52333); assay: Inhibition of recombinant JAK3 using Poly (Glu,Ala,Tyr) as substrate after 2 hrs by luminescence assay
T1 sequence (P52333 whole entry): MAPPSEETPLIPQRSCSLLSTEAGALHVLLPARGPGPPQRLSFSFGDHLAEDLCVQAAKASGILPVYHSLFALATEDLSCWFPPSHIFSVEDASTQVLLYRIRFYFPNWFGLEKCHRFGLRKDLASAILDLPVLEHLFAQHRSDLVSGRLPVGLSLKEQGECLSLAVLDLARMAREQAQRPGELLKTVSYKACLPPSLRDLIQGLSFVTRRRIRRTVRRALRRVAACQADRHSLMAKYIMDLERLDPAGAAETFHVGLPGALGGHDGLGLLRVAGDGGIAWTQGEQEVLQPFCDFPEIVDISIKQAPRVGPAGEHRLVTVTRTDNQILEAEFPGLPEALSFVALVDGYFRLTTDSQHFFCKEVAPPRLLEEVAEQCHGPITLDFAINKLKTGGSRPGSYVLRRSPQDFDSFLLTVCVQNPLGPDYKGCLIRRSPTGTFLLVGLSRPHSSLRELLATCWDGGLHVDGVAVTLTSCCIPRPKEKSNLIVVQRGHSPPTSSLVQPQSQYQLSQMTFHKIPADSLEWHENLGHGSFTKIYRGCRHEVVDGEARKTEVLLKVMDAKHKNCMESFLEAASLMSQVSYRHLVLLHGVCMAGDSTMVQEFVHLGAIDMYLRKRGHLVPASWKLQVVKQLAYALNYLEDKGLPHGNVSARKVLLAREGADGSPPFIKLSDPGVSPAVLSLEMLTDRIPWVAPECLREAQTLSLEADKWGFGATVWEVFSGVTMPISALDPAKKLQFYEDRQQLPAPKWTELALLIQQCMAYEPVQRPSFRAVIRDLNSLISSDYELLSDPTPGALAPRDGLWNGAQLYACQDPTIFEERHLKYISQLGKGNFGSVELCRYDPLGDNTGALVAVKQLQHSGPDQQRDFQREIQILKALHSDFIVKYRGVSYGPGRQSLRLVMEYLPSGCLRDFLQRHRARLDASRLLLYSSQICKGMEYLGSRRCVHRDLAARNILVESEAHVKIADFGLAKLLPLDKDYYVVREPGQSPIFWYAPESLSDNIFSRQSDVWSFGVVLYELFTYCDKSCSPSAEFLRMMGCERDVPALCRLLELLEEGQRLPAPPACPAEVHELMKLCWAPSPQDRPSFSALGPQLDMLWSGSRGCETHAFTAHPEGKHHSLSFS

[2] = target: Non-receptor tyrosine-protein kinase TYK2 (Homo sapiens, UniProt P29597); assay: Inhibition of recombinant TYK2
[3] = target: Tyrosine-protein kinase JAK1 (Homo sapiens, UniProt P23458); assay: Inhibition of recombinant JAK1 using Poly (Glu,Ala,Tyr) as substrate after 2 hrs by luminescence assay
Procedure, shortened: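 Luciferase-coupled ATP-depletion luminescence assay in 50 mM Hepes pH 7.5 with MgCl₂, MnCl₂, BGP, DTT and orthovanadate, 2 h at room temperature. Conditions per target: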

[4] = target: Tyrosine-protein kinase JAK2 (Homo sapiens, UniProt O60674); assay: Inhibition of recombinant JAK2 using Poly (Glu,Ala,Tyr) as substrate after 2 hrs by luminescence assay
[5] = target: T2, Receptor-type tyrosine-protein kinase FLT3 (Homo sapiens, UniProt P36888); assay: Inhibition of recombinant FLT3 using Poly (Glu,Tyr) as substrate after 2 hrs by luminescence assay
T2 sequence (P36888 whole entry): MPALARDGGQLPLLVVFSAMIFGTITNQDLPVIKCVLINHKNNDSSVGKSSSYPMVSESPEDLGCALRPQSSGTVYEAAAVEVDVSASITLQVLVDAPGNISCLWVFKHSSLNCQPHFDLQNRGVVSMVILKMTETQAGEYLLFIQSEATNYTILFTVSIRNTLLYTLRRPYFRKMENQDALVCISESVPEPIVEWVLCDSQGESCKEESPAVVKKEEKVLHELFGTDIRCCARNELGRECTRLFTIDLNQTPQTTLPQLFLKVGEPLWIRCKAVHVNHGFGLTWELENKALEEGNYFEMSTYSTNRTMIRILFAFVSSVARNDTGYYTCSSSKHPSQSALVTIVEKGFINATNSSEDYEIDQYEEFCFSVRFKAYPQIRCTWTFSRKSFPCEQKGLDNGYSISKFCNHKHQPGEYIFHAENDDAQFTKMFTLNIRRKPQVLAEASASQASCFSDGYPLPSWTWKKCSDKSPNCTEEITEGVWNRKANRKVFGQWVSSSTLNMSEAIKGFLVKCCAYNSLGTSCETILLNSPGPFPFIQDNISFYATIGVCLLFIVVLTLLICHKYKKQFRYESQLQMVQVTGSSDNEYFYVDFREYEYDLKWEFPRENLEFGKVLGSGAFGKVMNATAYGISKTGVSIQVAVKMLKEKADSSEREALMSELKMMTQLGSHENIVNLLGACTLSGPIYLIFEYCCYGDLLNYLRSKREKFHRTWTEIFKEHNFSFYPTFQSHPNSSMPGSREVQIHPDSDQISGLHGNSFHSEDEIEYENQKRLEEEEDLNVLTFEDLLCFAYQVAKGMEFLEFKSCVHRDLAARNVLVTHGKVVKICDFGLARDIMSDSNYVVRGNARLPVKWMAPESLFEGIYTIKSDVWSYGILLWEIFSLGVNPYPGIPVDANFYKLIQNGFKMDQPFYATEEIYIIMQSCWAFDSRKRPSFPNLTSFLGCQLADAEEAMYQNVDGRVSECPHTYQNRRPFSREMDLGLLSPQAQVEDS

[6] = target: Cyclin-dependent kinase 2/cyclin A (Homo sapiens, UniProt P24941); assay: Inhibition of recombinant CDK2/Cyclin A using RbinG as substrate after 2 hrs by luminescence assay; format: protein-complex assay
[7] = physchem; conditions: phosphate buffer saline, pH 7

Sequence of Non-receptor tyrosine-protein kinase TYK2 (P29597 whole entry): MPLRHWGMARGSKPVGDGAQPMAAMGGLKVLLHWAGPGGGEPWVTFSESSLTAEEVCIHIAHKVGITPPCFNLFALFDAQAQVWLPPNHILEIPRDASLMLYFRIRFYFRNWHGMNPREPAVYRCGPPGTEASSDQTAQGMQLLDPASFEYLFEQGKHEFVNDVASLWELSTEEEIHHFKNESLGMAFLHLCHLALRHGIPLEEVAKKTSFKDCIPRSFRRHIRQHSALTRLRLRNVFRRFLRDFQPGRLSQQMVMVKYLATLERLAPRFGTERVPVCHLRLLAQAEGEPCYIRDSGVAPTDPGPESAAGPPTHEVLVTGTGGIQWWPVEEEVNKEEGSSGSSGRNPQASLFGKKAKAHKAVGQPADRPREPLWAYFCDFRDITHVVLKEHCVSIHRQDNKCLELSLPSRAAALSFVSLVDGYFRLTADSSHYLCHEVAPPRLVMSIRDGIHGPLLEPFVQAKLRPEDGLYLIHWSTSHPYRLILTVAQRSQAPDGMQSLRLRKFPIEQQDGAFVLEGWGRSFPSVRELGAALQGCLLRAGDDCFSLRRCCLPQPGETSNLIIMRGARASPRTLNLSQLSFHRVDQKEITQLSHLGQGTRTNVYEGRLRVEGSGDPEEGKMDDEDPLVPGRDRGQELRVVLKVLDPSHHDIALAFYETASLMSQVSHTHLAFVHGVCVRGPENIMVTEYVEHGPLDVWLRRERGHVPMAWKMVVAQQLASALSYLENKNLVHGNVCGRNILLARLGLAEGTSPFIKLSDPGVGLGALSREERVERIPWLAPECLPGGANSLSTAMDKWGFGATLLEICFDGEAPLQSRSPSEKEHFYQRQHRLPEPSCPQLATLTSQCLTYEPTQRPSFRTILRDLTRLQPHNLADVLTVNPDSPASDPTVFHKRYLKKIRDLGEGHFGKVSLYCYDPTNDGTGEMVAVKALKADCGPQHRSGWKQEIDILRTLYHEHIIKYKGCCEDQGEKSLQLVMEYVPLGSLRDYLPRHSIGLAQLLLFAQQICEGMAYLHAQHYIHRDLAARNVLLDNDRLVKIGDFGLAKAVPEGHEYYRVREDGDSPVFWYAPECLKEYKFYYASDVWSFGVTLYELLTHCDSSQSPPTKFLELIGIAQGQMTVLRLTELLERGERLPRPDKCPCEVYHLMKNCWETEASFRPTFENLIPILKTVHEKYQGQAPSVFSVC
Sequence of Tyrosine-protein kinase JAK1 (P23458 whole entry): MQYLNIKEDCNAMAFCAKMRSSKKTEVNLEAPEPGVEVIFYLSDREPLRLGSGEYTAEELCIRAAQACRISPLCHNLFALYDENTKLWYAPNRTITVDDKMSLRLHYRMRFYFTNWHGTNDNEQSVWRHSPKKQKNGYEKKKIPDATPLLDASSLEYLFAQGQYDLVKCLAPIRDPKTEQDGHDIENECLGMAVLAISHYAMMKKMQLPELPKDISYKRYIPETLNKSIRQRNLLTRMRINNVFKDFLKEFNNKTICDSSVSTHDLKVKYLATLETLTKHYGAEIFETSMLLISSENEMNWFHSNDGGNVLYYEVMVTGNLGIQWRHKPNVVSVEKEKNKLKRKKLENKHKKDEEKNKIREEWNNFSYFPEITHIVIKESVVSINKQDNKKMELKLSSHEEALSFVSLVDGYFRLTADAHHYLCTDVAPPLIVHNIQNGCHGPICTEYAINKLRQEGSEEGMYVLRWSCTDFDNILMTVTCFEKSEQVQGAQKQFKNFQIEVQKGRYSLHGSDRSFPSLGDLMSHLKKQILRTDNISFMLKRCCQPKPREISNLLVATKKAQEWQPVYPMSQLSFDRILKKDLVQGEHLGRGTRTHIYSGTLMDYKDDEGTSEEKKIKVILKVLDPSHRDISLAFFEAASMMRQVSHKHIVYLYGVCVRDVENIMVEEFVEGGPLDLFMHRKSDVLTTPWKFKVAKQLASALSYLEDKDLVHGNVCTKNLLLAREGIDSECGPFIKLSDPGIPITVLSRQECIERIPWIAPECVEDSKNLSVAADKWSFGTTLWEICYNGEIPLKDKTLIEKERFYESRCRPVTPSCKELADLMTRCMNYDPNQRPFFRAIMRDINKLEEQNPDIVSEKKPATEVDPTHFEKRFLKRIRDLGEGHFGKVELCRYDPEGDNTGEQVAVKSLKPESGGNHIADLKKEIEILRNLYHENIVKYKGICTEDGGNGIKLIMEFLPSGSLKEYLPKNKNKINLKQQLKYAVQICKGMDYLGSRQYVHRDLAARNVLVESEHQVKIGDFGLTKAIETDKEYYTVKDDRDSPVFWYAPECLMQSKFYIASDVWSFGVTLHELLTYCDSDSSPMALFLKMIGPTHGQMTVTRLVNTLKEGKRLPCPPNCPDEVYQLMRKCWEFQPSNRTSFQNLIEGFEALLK
Sequence of Tyrosine-protein kinase JAK2 (O60674 whole entry): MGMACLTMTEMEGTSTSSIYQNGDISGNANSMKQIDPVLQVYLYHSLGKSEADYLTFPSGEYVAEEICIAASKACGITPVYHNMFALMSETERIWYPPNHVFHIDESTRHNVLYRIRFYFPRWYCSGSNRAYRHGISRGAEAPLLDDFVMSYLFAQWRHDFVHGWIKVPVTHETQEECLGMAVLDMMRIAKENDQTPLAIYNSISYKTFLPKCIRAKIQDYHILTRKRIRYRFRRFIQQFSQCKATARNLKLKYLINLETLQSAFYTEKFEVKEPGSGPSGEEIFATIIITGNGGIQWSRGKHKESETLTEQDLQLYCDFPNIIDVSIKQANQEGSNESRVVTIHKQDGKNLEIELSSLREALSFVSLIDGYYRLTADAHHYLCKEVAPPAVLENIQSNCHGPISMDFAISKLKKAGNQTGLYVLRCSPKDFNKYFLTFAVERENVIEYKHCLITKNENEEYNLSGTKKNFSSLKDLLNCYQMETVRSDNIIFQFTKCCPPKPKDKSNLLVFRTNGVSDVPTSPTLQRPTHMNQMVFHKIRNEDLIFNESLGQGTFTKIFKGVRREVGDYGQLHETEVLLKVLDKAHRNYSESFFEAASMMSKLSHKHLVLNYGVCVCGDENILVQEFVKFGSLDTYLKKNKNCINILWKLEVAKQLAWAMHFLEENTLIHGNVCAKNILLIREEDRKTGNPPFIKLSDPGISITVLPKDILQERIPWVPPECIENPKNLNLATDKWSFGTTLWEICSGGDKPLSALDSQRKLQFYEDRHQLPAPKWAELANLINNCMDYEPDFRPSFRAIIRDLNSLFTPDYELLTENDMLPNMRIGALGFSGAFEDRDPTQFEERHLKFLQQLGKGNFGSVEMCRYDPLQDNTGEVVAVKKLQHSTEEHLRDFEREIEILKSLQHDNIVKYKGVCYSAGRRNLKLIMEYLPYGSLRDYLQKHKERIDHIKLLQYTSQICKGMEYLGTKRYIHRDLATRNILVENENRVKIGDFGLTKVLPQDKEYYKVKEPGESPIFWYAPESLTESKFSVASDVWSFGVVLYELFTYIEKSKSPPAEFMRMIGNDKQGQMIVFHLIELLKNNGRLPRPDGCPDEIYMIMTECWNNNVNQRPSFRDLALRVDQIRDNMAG

O=C1CCN(CCOc2ccc3cc2COCC=CCOCc2cccc(c2)-c2ccnc(n2)N3)C1 (mixture of isomers)
IC50 [1]: 380 nM | IC50 [2]: 140 nM | IC50 [3]: 940 nM | IC50 [4]: 22 nM | IC50 [5]: 67 nM | IC50 [6]: 5800 nM

Nc1cc2cc(c1)Nc1nccc(n1)-c1cccc(c1)COCC=CCOC2 (mixture of isomers)
solubility [7]: 25 µg/mL | IC50 [4]: 35 nM | IC50 [5]: 52 nM | IC50 [6]: 240 nM

C1=CCOCc2cc(ccc2N2CCOCC2)Nc2nccc(n2)-c2cccc(c2)COC1 (mixture of isomers)
IC50 [2]: 160 nM | IC50 [3]: 8700 nM | IC50 [4]: 60 nM | IC50 [5]: 32 nM | IC50 [6]: > 10000 nM

CC(=O)N1CCN(c2ccc3cc2COCC=CCOCc2cccc(c2)-c2ccnc(n2)N3)CC1 (mixture of isomers)
IC50 [1]: 6000 nM | IC50 [2]: 110 nM | IC50 [3]: 2800 nM | IC50 [4]: 120 nM | IC50 [5]: 38 nM | IC50 [6]: 6200 nM

Fc1cnc2nc1-c1cccc(c1)COCC=CCOCc1cc(ccc1OCCN1CCCC1)N2 (mixture of isomers)
IC50 [1]: 1000 nM | IC50 [2]: 140 nM | IC50 [3]: 830 nM | IC50 [4]: 17 nM | IC50 [5]: 15 nM | IC50 [6]: 1550 nM

C1=CCOCc2cccc(c2)-c2ccnc(n2)Nc2cc(cc(OCCN3CCOCC3)c2)COC1 (mixture of isomers)
solubility [7]: 40 µg/mL | IC50 [1]: 3300 nM | IC50 [2]: 81 nM | IC50 [3]: 2400 nM | IC50 [4]: 96 nM | IC50 [5]: 19 nM | IC50 [6]: 2700 nM

CCS(=O)(=O)N1CCN(c2ccc3cc2COCC=CCOCc2cccc(c2)-c2ccnc(n2)N3)CC1 (mixture of isomers)
IC50 [1]: > 10000 nM | IC50 [2]: 140 nM | IC50 [3]: > 10000 nM | IC50 [4]: 150 nM | IC50 [5]: 150 nM | IC50 [6]: > 10000 nM

CCN(CC)CCC(=O)Nc1cc2cc(c1)Nc1nccc(n1)-c1cccc(c1)COCC=CCOC2 (mixture of isomers)
IC50 [1]: 390 nM | IC50 [2]: 18 nM | IC50 [3]: 1900 nM | IC50 [4]: 44 nM | IC50 [5]: 78 nM | IC50 [6]: 400 nM

COc1ccc2cc1-c1ccnc(n1)Nc1ccc(OCCN3CCCC3)c(c1)COCC=CCOC2
IC50 [1]: 7200 nM | IC50 [2]: 620 nM | IC50 [3]: 4900 nM | IC50 [4]: 330 nM | IC50 [5]: 12 nM | IC50 [6]: > 10000 nM

C1=CCOc2cccc(c2)Nc2nccc(n2)-c2cccc(c2)OCC1 (mixture of isomers)
solubility [7]: < 10 µg/mL | IC50 [1]: > 10000 nM | IC50 [2]: 70 nM | IC50 [3]: > 10000 nM | IC50 [4]: 230 nM | IC50 [5]: 880 nM | IC50 [6]: 330 nM

ClCCOc1ccc2cc1COCC=CCOCc1cccc(c1)-c1ccnc(n1)N2 (mixture of isomers)
IC50 [1]: > 10000 nM | IC50 [2]: 470 nM | IC50 [3]: > 10000 nM | IC50 [4]: 220 nM | IC50 [5]: 76 nM | IC50 [6]: > 10000 nM

C1=CCCOc2cccc(c2)-c2ccnc(n2)Nc2cccc(c2)OCC1
IC50 [1]: > 10000 nM | IC50 [2]: 5200 nM | IC50 [3]: > 10000 nM | IC50 [4]: 1200 nM | IC50 [5]: 1100 nM | IC50 [6]: > 10000 nM

O=C1CCCN1CCOc1ccc2cc1COCC=CCOCc1cccc(c1)-c1ccnc(n1)N2 (mixture of isomers)
IC50 [1]: 500 nM | IC50 [2]: 180 nM | IC50 [3]: 1300 nM | IC50 [4]: 22 nM | IC50 [5]: 140 nM | IC50 [6]: 9400 nM

CN(C)CCN(C)c1ccc2cc1COCC=CCOCc1cccc(c1)-c1ccnc(n1)N2 (mixture of isomers)
solubility [7]: 171 µg/mL | IC50 [2]: 71 nM | IC50 [3]: 3600 nM | IC50 [4]: 77 nM | IC50 [5]: 31 nM | IC50 [6]: 88 nM

CN1CCN(c2ccc3cc2COCC=CCOCc2cccc(c2)-c2ccnc(n2)N3)CC1 (mixture of isomers)
solubility [7]: 26.4 µg/mL | IC50 [2]: 190 nM | IC50 [3]: 3600 nM | IC50 [4]: 41 nM | IC50 [5]: 30 nM | IC50 [6]: > 10000 nM

Oc1ccc2cc1COCC=CCOCc1cccc(c1)-c1ccnc(n1)N2 (mixture of isomers)
IC50 [1]: 1100 nM | IC50 [2]: 170 nM | IC50 [3]: 400 nM | IC50 [4]: 53 nM | IC50 [5]: 170 nM | IC50 [6]: 210 nM

Fc1ccc2cc1COCC=CCOCc1cc(ccc1OCCN1CCCC1)Nc1nccc-2n1 (mixture of isomers)
IC50 [1]: 720 nM | IC50 [3]: 4600 nM | IC50 [4]: 25 nM | IC50 [5]: 40 nM | IC50 [6]: 3250 nM

C1=CCOCc2cccc(c2)-c2ccnc(n2)Nc2cc(cc(OCCN3CCCC3)c2)COC1 (mixture of isomers)
solubility [7]: 145 µg/mL | IC50 [1]: 830 nM | IC50 [2]: 80 nM | IC50 [3]: 2100 nM | IC50 [4]: 48 nM | IC50 [5]: 22 nM | IC50 [6]: 570 nM

COc1cc2cc(c1OCCN1CCCC1)COCC=CCOCc1cccc(c1)-c1ccnc(n1)N2 (mixture of isomers)
solubility [7]: 154 µg/mL | IC50 [2]: 170 nM | IC50 [3]: 1700 nM | IC50 [4]: 36 nM | IC50 [5]: 6 nM | IC50 [6]: 3400 nM

COc1ccc2cc1COCC=CCOc1cccc(c1)-c1ccnc(n1)N2 (mixture of isomers)
solubility [7]: < 10 µg/mL | IC50 [2]: 120 nM | IC50 [3]: 5800 nM | IC50 [4]: 260 nM | IC50 [5]: 78 nM | IC50 [6]: 360 nM

Fc1cc2cc(c1)-c1ccnc(n1)Nc1ccc(OCCN3CCCC3)c(c1)COCC=CCOC2 (mixture of isomers)
solubility [7]: 2.61 µg/mL | IC50 [2]: 36 nM | IC50 [3]: 380 nM | IC50 [4]: 24 nM | IC50 [5]: 8 nM | IC50 [6]: 2000 nM

OCCN1CCN(c2ccc3cc2COCC=CCOCc2cccc(c2)-c2ccnc(n2)N3)CC1
solubility [7]: 150 µg/mL (≈ 308 µM) | IC50 [1]: 2500 nM | IC50 [2]: 160 nM | IC50 [3]: 3100 nM | IC50 [4]: 84 nM | IC50 [5]: 70 nM | IC50 [6]: 3700 nM

COc1ccc2cc1COCC=CCOCc1cccc(c1)-c1ccnc(n1)N2 (mixture of isomers)
IC50 [1]: 1200 nM | IC50 [2]: 210 nM | IC50 [3]: 1900 nM | IC50 [4]: 70 nM | IC50 [5]: 190 nM | IC50 [6]: 860 nM

COc1ccc2cc1COCC=CCCOc1cccc(c1)-c1ccnc(n1)N2 (mixture of isomers)
IC50 [2]: 150 nM | IC50 [3]: 3000 nM | IC50 [4]: 130 nM | IC50 [5]: 310 nM | IC50 [6]: > 10000 nM

C1=CCOCc2cc(ccc2N2CCNCC2)Nc2nccc(n2)-c2cccc(c2)COC1 (mixture of isomers)
solubility [7]: 8.79 µg/mL | IC50 [1]: 1600 nM | IC50 [2]: 140 nM | IC50 [3]: 2500 nM | IC50 [4]: 83 nM | IC50 [5]: 49 nM | IC50 [6]: 3400 nM
